Source: ChEMBL document CHEMBL4765426, “Design, synthesis and in vitro anti-influenza A virus evaluation of novel quinazoline derivatives containing S-acetamide and NH-acetamide moieties at C-4” (Eur J Med Chem, 2020)
The source made the active and inactive calls.

Assays:
[1] = Cytotoxicity against human A549 cells assessed as reduction in cell viability after 48 hrs by CCK8 assay; assay type: cell-based
[2] = AUC (0 to t) in Sprague-Dawley rat at 1.25 mg/kg, iv measured up to 24 hrs by HPLC analysis; assay type: ADME, organism-based; parameters: route intravenous, dose 1.25 mg/kg, time <=24; conditions: in vivo
Procedure, shortened: (§1)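 Male Sprague-Dawley rats (n = 3 per route) received a single intravenous dose (1.25 mg/kg) or a single oral dose (25 mg/kg). Plasma concentrations were followed over time, and PK parameters were derived from them. Values are reported as mean ± deviation.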

[3] = Half life in Sprague-Dawley rat at 1.25 mg/kg, iv measured up to 24 hrs by HPLC analysis; assay type: ADME, organism-based; conditions: in vivo; procedure, shortened: as §1
[4] = Half life in Sprague-Dawley rat at 25 mg/kg, po measured up to 24 hrs by HPLC analysis; assay type: ADME, organism-based; conditions: in vivo; procedure, shortened: as §1
[5] = Cmax in Sprague-Dawley rat at 1.25 mg/kg, iv measured up to 24 hrs by HPLC analysis; assay type: ADME, organism-based; parameters: route intravenous, dose 1.25 mg/kg, time <=24; conditions: in vivo; procedure, shortened: as §1
[6] = AUMC (0 to t) in Sprague-Dawley rat at 25 mg/kg, po measured up to 24 hrs by HPLC analysis; assay type: ADME, organism-based; conditions: in vivo; procedure, shortened: as §1
[7] = AUMC (0 to infinity) in Sprague-Dawley rat at 1.25 mg/kg, iv measured up to 24 hrs by HPLC analysis; assay type: ADME, organism-based; conditions: in vivo; procedure, shortened: as §1
Influenza A virus [8] = assay: Antiviral activity against Influenza A virus A/WSN/33(H1N1)) infected in A549 cells assessed as reduction in viral yield at 2.5 uM preincubated before viral infection by time of addition assay; assay type: functional, organism-based; conditions: A/WSN/1933(H1N1)
Procedure, shortened: (§2)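 For time-of-addition, A549 cells were inoculated with single-cycle A/WSN/33 (H1N1) virus at MOI 0.2, and compound was added at 2.5 μM. Viral yield was measured as Gluc activity at 11 h post-infection. DMSO served as negative control and ribavirin (30 μM) as positive control.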

[9] = AUC (0 to infinity) in Sprague-Dawley rat at 25 mg/kg, po measured up to 24 hrs by HPLC analysis; assay type: ADME, organism-based; parameters: route oral, dose 25 mg/kg, time <=24; conditions: in vivo; procedure, shortened: as §1
[10] = Cytotoxicity against human HEK293T cells assessed as reduction in cell viability after 48 hrs by CCK8 assay; assay type: cell-based, HEK-293T
Influenza A virus [11] = assay: Antiviral activity against Influenza A virus A/WSN/33(H1N1)) infected in A549 cells assessed as inhibition of virus replication at early stage at 2.5 uM after 2 to 4 hrs post infection by time of addition assay; assay type: functional, organism-based; conditions: A/WSN/1933(H1N1), time 2-4 hrs; procedure, shortened: as §2
[12] = Elimination rate constant in Sprague-Dawley rat at 25 mg/kg, po measured up to 24 hrs by HPLC analysis; assay type: ADME, organism-based; conditions: in vivo; procedure, shortened: as §1
[13] = Selectivity index, ratio of CC50 for human HEK293T cells to IC50 for Influenza A virus A/WSN/33(H1N1) infected in HEK293T-Gluc cells; assay type: toxicity, cell-based; conditions: read-out: Ratio CC50/IC50
[14] = AUMC (0 to infinity) in Sprague-Dawley rat at 25 mg/kg, po measured up to 24 hrs by HPLC analysis; assay type: ADME, organism-based; conditions: in vivo; procedure, shortened: as §1
[15] = Mean residence time in Sprague-Dawley rat at 1.25 mg/kg, iv measured up to 24 hrs by HPLC analysis; assay type: ADME, organism-based; conditions: in vivo; procedure, shortened: as §1
Influenza A virus [16] = assay: Antiviral activity against Influenza A virus A/WSN/33(H1N1) infected in HEK293T cells co-transfected with NP/PA/PB1/PB2/pol-LUC/SV40-Renilla assessed as inhibition of viral RNA transcription and replication at 2.5 uM after 24 hrs by mini-genome replicon system based luciferase assay; assay type: functional, A/WSN/1933(H1N1); parameters: scale not given: the % may be the effect or the level left
Procedure, shortened: (§3)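 In the mini-genome replicon assay, HEK293T cells were transfected with pCAGGS plasmids encoding PB2, PB1, PA and NP, plus pol-LUC and SV40-Renilla, with or without compound (1.25 or 2.5 μM). Firefly and Renilla luciferase were measured 24 h post-transfection and compared against negative control (p<0.01 threshold).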

Influenza A virus [17] = assay: Antiviral activity against Influenza A virus A/WSN/33(H1N1) infected in HEK293T-Gluc cells pretreated for 2 hrs followed by viral infection and measured after 24 hrs by Gaussia luciferase reporter gene assay; assay type: functional, organism-based; conditions: A/WSN/1933(H1N1), HEK-293T
Procedure, shortened: (§4)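 Reporter cells were HEK293T cells stably transfected with pLenti6-Gluc, which constitutively expresses negative-strand Gaussia luciferase RNA that becomes positive-strand on IAV infection. Cells were infected with A/WSN/33 or A/PR/8/1934 (H1N1). Antiviral activity was read as Gluc signal, and IC50 values were derived. Ribavirin served as positive control.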

[18] = Clearance in Sprague-Dawley rat at 1.25 mg/kg, iv measured up to 24 hrs by HPLC analysis; assay type: ADME, organism-based; conditions: in vivo; procedure, shortened: as §1
[19] = Volume of distribution at steady state in Sprague-Dawley rat at 1.25 mg/kg, iv measured up to 24 hrs by HPLC analysis; assay type: ADME, organism-based; conditions: in vivo, read-out: Vdss; procedure, shortened: as §1
[20] = Initial plasma concentration in Sprague-Dawley rat at 1.25 mg/kg, iv measured up to 24 hrs by HPLC analysis; assay type: ADME, organism-based; procedure, shortened: as §1
[21] = Cmax in Sprague-Dawley rat at 25 mg/kg, po measured up to 24 hrs by HPLC analysis; assay type: ADME, organism-based; parameters: route oral, dose 25 mg/kg, time <=24; conditions: in vivo; procedure, shortened: as §1
[22] = Mean residence time in Sprague-Dawley rat at 25 mg/kg, po measured up to 24 hrs by HPLC analysis; assay type: ADME, organism-based; conditions: in vivo; procedure, shortened: as §1
Influenza A virus [23] = assay: Antiviral activity against Influenza A virus A/WSN/33(H1N1) infected in HEK293T-Gluc cells assessed as inhibition of virus infection at 10 uM pretreated for 2 hrs followed by viral infection and measured after 24 hrs by Gaussia luciferase reporter gene assay; assay type: functional; conditions: A/WSN/1933(H1N1), HEK-293T, time 26 hrs
Procedure, shortened: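 A single-concentration screen at 10 μM was run against A/WSN/33 (H1N1) in HEK293T-Gluc reporter cells. These cells carry a stably transfected pLenti6-Gluc construct expressing negative-strand Gaussia luciferase RNA that is converted to positive strand upon infection. Inhibition ratio of infection was read from Gluc activity.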

[24] = AUMC (0 to t) in Sprague-Dawley rat at 1.25 mg/kg, iv measured up to 24 hrs by HPLC analysis; assay type: ADME, organism-based; conditions: in vivo; procedure, shortened: as §1
[25] = AUC (0 to t) in Sprague-Dawley rat at 25 mg/kg, po measured up to 24 hrs by HPLC analysis; assay type: ADME, organism-based; parameters: route oral, dose 25 mg/kg, time <=24; conditions: in vivo; procedure, shortened: as §1
[26] = Elimination rate constant in Sprague-Dawley rat at 1.25 mg/kg, iv measured up to 24 hrs by HPLC analysis; assay type: ADME, organism-based; conditions: in vivo; procedure, shortened: as §1
[27] = Tmax in Sprague-Dawley rat at 25 mg/kg, po measured up to 24 hrs by HPLC analysis; assay type: ADME, organism-based; conditions: in vivo; procedure, shortened: as §1
[28] = Oral bioavailability in Sprague-Dawley rat at 25 mg/kg measured up to 24 hrs by HPLC analysis; assay type: ADME, organism-based; conditions: in vivo; procedure, shortened: as §1
Influenza A virus [29] = assay: Antiviral activity against Influenza A virus A/WSN/33(H1N1) infected in HEK293T cells co-transfected with NP/PA/PB1/PB2/pol-LUC/SV40-Renilla assessed as inhibition of viral RNA transcription and replication after 24 hrs by mini-genome replicon system based luciferase assay; assay type: functional, organism-based; conditions: A/WSN/1933(H1N1), dose 1.25-2.5 µM; procedure, shortened: as §3
[30] = AUC (0 to infinity) in Sprague-Dawley rat at 1.25 mg/kg, iv measured up to 24 hrs by HPLC analysis; assay type: ADME, organism-based; parameters: route intravenous, dose 1.25 mg/kg, time <=24; conditions: in vivo; procedure, shortened: as §1
Influenza A virus [31] = assay: Antiviral activity against Influenza A virus A/PR/8/34 (H1N1) infected in HEK293T-Gluc cells pretreated for 2 hrs followed by viral infection and measured after 24 hrs by Gaussia luciferase reporter gene assay; assay type: functional, organism-based; conditions: A/Puerto Rico/8/1934(H1N1), HEK-293T; procedure, shortened: as §4

O=C(CNc1nc(N2CCCC2)nc2ccccc12)Nc1ccc2ccccc2c1
CC50 at 48 h [1]: 4.77 µM | AUC(0-t) at 24 h [2]: 34.9 ng·h/mL | half-life [3]: 40.8 min | half-life [4]: 135 min | Cmax [5]: 58 ng/mL | AUMCt [6]: 313 hr.hr.ng/ml | AUMC [7]: 30.6 hr.hr.ng/ml | Activity (Influenza A virus [8]): inactive | AUC(0-inf) [9]: 183 ng·h/mL | CC50 at 48 h [10]: 59.9 µM | Activity (Influenza A virus [11]): Active | k el at 24 h [12]: 8.89e-05 s⁻¹ | selectivity ratio [13]: 46.5 | AUMC [14]: 553 hr.hr.ng/ml | MRT [15]: 47.4 min | Activity (Influenza A virus [16]): 80% | IC50 (Influenza A virus [17]): 1.29 µM | clearance [18]: 557 mL/min/kg | Vd [19]: 26.6 L/kg | C0 at 24 h [20]: 80.8 ng/mL | Cmax [21]: 78.6 ng/mL | MRT [22]: 191 min | inhibition at 10 µM (Influenza A virus [23]): 99.8% | AUMCt [24]: 18 hr.hr.ng/ml | AUC(0-t) at 24 h [25]: 157 ng·h/mL | k el at 24 h [26]: 0.000286 s⁻¹ | Tmax [27]: 19.8 min | bioavailability [28]: 22.5% | Activity (Influenza A virus [29]): Dose-dependent effect | AUC(0-inf) [30]: 39.2 ng·h/mL | IC50 (Influenza A virus [31]): 0.63 µM

O=C(CNc1nc(N2CCCC2)nc2ccccc12)Nc1ccccc1
CC50 at 48 h [1]: 19 µM | CC50 at 48 h [10]: 23.3 µM | selectivity ratio [13]: 12.4 | IC50 (Influenza A virus [17]): 1.88 µM | inhibition at 10 µM (Influenza A virus [23]): 95.8% | IC50 (Influenza A virus [31]): 1.47 µM

O=C(CNc1nc(N2CCc3ccccc3C2)nc2ccccc12)NCc1ccccc1
CC50 at 48 h [1]: 12.8 µM | CC50 at 48 h [10]: 29.4 µM | selectivity ratio [13]: 4.3 | IC50 (Influenza A virus [17]): 6.84 µM | IC50 (Influenza A virus [31]): 0.12 µM

O=C(CNc1nc(N2CCCC2)nc2ccccc12)Nc1cc(Cl)cc(Cl)c1
CC50 at 48 h [1]: 5.92 µM | CC50 at 48 h [10]: 15.9 µM | selectivity ratio [13]: 1.75 | IC50 (Influenza A virus [17]): 9.04 µM | IC50 (Influenza A virus [31]): 0.95 µM

O=C(CNc1nc(N2CCCC2)nc2ccccc12)NCc1ccco1
CC50 at 48 h [10]: > 100 µM | selectivity ratio [13]: > 2.54 | IC50 (Influenza A virus [17]): 39.4 µM

CCOc1ccc(NC(=O)CSc2c[nH]c3ccc(Br)cc23)cc1
CC50 at 48 h [1]: 71.4 µM | CC50 at 48 h [10]: 44 µM | selectivity ratio [13]: 10.5 | IC50 (Influenza A virus [17]): 4.18 µM | inhibition at 10 µM (Influenza A virus [23]): 90.2% | IC50 (Influenza A virus [31]): 0.33 µM

NC(=O)c1ncn([C@@H]2O[C@H](CO)[C@@H](O)[C@H]2O)n1 [RIBAVIRIN]
CC50 at 48 h [10]: > 100 µM | selectivity ratio [13]: > 6.51

CCN(CC)c1nc(NCC(=O)NCc2ccccc2)c2ccccc2n1
CC50 at 48 h [1]: > 100 µM | CC50 at 48 h [10]: > 100 µM | selectivity ratio [13]: > 20 | IC50 (Influenza A virus [17]): 5 µM | IC50 (Influenza A virus [31]): 5.8 µM
